Beta cell apopt = blocks beta cell apoptosis | INS-1E cytokine-induced death, ATP luminescence, 48 h; percent of positive-control rescue, neutral wells zero | protection from apoptosis, % (concentration not given with the values) | actives 0.8% (n = 300,000) | AID 435005;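 active = Every replicate reaches about 75%, or at least half do and their mean reaches it too, limit read from the data; inconclusive = At least half of replicates reach the limit but their mean does not; inactive = Under half of replicates reach the limit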;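 also: 0% = cytokine-treated negative control wells and 100% = positive control rescue; higher means more ATP so stronger rescue from cytokine killing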
Calb FLC = affects C. albicans growth with fluconazole; C. albicans CaCi-2 (fluconazole-resistant clinical isolate) + fluconazole, Alamar Blue growth, 48 h; growth inhibition, % (concentration not given with the values); actives 0.57% (n = 300,000); AID 1979;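 active = growth inhibition above about 58% in most replicates, limit read from the data, passing the limit was not always enough; inconclusive = exactly half the replicates above a set limit; inactive = most replicates below a set limit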;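 also: all wells also contain fluconazole at 8 µg/ml as a sub-toxic cotreatment; 0% = median of DMSO wells and 100% = median of geldanamycin control wells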
T cruzi repl = blocks replication of Trypanosoma cruzi; T. cruzi beta-gal in NIH3T3, luminescence, 90 h; inhibition, % (test concentration not listed); actives 1.4% (n = 300,000);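 active = mean inhibition across valid replicates above about 55%, limit read from the data; inconclusive = mean below that limit but half or more replicates reach it; inactive = mean below it, under half of replicates reach it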;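 also: signal also drops with host cell toxicity which is not excluded here; 0% = plate median of DMSO wells and 100% = zero luminescence signal; higher percent means less beta-gal luminescence so fewer parasites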
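System: mouse NIH/3T3 fibroblasts infected with β-gal-expressing T. cruzi Tulahuen C4 / Input: NIH/3T3 cells, 5,000 per well / Buffer or medium: Low-serum DMEM with 2% FBS / Probe or stimulus: 5000 reporter trypomastigotes per well / Schedule: ≥90 h infection period, 3 h prior cell attachment / Measured by: GalScreen luminescence, 60 min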
CSC inhib = blocks cancer stem cells; cancer stem cell-like cells viability, luminescence; inhibition, % at 7.5 µM; actives 1.1% (n = 300,000); AID 2717; in the data active = inhibition above about 75%; inconclusive = no clear call, values can overlap the other calls; tested in HMLE shEcad cells
Mdm2-MdmX inh = human Mdm2/MdmX binding inhibition; inhibition, % at 8 µM; actives 3% (n = 330,000); SaOS-2 split-luciferase Mdm2/MdmX complementation, luminescence;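 active = inhibition of at least 50% at 8 µM in the primary screen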
SKKanGAS inh = inhibitors of SKKanGAS S. pyogenes growth in kanamycin (SK-promoter or general growth effect); BacTiter-Glo, 6 h; inhibition, % at 7.5 µM; actives 1.3% (n = 300,000); AID 1662;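 active = mean replicate score, as percent of positive control median, at least 50; inconclusive = mean below 50 but one replicate at or above 50; inactive = mean and every replicate below 50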;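 also: strain carries kanamycin resistance gene driven by streptokinase promoter and grows in 40 µg/ml kanamycin; loss of luminescence reflects streptokinase promoter inhibition or plain growth inhibition; 0% = median of DMSO wells and 100% = positive control at its reference dose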
Active calls of the source: *; ? = inconclusive; nt = not tested or not shown. Compounds with a hit are over-represented: about 5.7% of the library has one in this group of screens.

SMILES	Beta cell apopt	Calb FLC	T cruzi repl	CSC inhib	Mdm2-MdmX inh	SKKanGAS inh
O=C(NC1=NCCCCC1)c1cccc2ccccc12	-8	15	1	8	-6	2
CCOc1ccc(-c2nnc3ccc(SC(C)C)nn23)cc1	9	-8	20	6	29	57*
COc1cc(CN(C)CC2CCCN(CCc3ccccc3F)C2)cc(Cl)c1OC (configuration not stated)	nt	0	58*	nt	33	1
CCCCn1c(C2CCCCC2)nc2cc3[nH]c(=O)c(C(C)C)nc3cc21	nt	25	23	81*	16	13
Oc1cc(NCCN2CCOCC2)cc2cccnc12	11	nt	nt	nt	30	nt
CC(=O)N/N=C/c1c(C)[nH]n(-c2ccccc2)c1=O	3	-8	-2	0	-28	-13
CCS(=O)(=O)c1nc(S(=O)(=O)c2ccc(C)cc2)c(N2CCN(CCO)CC2)s1	-7	3	26	-16	-3	12
Clc1ccc(-c2ccc(/C=N/Nc3cc(N4CCOCC4)nc(N4CCOCC4)n3)o2)cc1	7	23	54	93*	43	76*
CCNc1nc(N2CCCC2)nc(N2CCCC2)n1	0	-12	-12	10	21	8
CCCc1nc2ccccc2c(C(=O)OCC(=O)Nc2ccc(S(=O)(=O)N3CCOCC3)cc2)c1CC	8	8	48	91*	38	?
CC[C@]12c3[nH]c4cc(CCC(=O)N(C)C)ccc4c3CCN1C(=O)[C@@H](CC(=O)NCc1cccc(C(F)(F)F)c1)C[C@@H]2C(=O)N1CCN(C(=O)c2ccco2)CC1	nt	nt	nt	nt	18	nt
Cc1cccc(OCCC(=O)NNC(=O)c2ccoc2C)c1	-1	nt	nt	11	14	nt
Cc1cccn2c(=O)c(C=Nc3ccccc3)c(NCc3ccco3)nc12	0	9	-10	1	9	11
COc1cccc(-c2cc(N3C(=O)Nc4ccccc4N3O)n[nH]2)c1	5	4	-4	2	9	18
CCC12C(=O)C(CC)(C(c3ccccc3)=C1c1ccccc1)[C@@H]1C(=O)N(c3ccc(C)cc3)C(=O)C12 (some centres not stated)	13	-11	57*	22	9	-15
O=C(Oc1ccc(NC2=C(Cl)C(=O)c3ccccc3C2=O)cc1)c1ccc([N+](=O)[O-])cc1	nt	?	63*	nt	nt	54*
Cc1cc2c(cc1C)CSC(c1ccc3ccccc3c1O)SC2	-1	-33	-5	4	39	7
O=C(Nc1nc2ccc(Cl)cc2s1)C1CC1	nt	-6	66*	nt	-84	0
O=[N+]([O-])c1ccc(/C=N/Nc2nc(N3CCCCC3)nc(N3CCCCC3)n2)o1	47	?	63*	-11	7	17
c1ccc(-c2sc3ccccc3c2-c2ccc(OCCN3CCCCC3)cc2)cc1	-3	nt	nt	71	5	nt
CC(=O)Nc1ccc(CN2CCCC(CCC(=O)NCc3ccccc3F)C2)cc1 (configuration not stated)	-4	23	23	4	-20	-2
CCCCNC(=O)CCn1nc(-c2ccc(C)cc2)c2ccccc2c1=O	6	-1	8	-2	11	-1
CC(=O)[C@@]1(O)C(C)CC2C3C=C(C)C4=Cc5c(cnn5-c5ccccc5)C[C@]4(C)C3C(O)C[C@@]21C (some centres not stated)	-2	nt	64*	100*	nt	64*
Cc1ccc(C2c3c(C)nn(-c4ccc([N+](=O)[O-])cc4)c3N=C3C(=O)Nc4ccccc4N32)cc1 (configuration not stated)	23	63	65*	16	31	12
O=C(Nc1cccc(-c2csc(Nc3ccccc3)n2)c1)c1ccccc1	37	10	22	100*	-8	41
CCOC(=O)C1=C(c2ccccc2)Nc2ncnn2C1c1cc(OC)ccc1OC (configuration not stated)	1	15	38	4	-12	-6
O=C(NC(=S)Nc1cccc2cccnc12)c1ccccc1	4	18	-4	-4	-3	10

Screens (PubChem)
